Experimental findings from ChEMBL document CHEMBL1150261, “Ring size in octreotide amide modulates differently agonist versus antagonist binding affinity and selectivity” (J Med Chem, 2008) are described below.

Activity calls are given as the source filed them. The rule behind the calls is not given here.

Assay [1] concerns the target T1, Somatostatin receptor type 2 (Homo sapiens, UniProt P30874). Briefly: Displacement of [125I]-[Leu8, DTrp22, Tyr25]SRIF28 from human sst2 receptor expressed in chinese hamster CCL39 cells by autoradiography. It counts as cell-based.
In assay [2] the target is Somatostatin receptor type 1 (Homo sapiens, UniProt P30872). Briefly: Displacement of [125I]-[Leu8, DTrp22, Tyr25]SRIF28 from human sst1 receptor expressed in CHOK1 cells by autoradiography. In kind it is cell-based, CHO-K1.
In assay [3] the target is Somatostatin receptor type 3 (Homo sapiens, UniProt P32745). The assay is described as follows: Displacement of [125I]-[Leu8, DTrp22, Tyr25]SRIF28 from human sst3 receptor expressed in chinese hamster CCL39 cells by autoradiography. It counts as cell-based.
In assay [4] the target is Somatostatin receptor type 4 (Homo sapiens, UniProt P31391). The assay is described as follows: Displacement of [125I]-[Leu8, DTrp22, Tyr25]SRIF28 from human sst4 receptor expressed in chinese hamster CCL39 cells by autoradiography. In kind it is cell-based. (In a radioligand displacement assay an active substance lowers the binding of a labelled ligand.)
For assay [5], the target named is T1, Somatostatin receptor type 2. Briefly: Agonist activity at T7-tagged human sst2 receptor expressed in HEK293 cells at 100 to 10000 nM. It counts as functional, cell-based. In outline: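 Immunofluorescence microscopy internalization in HEK-sst2 cells. Agonist mode: peptides at 100 nM to 10,000 nM. Antagonist mode: 100 nM [Tyr3]-octreotide with 100-fold excess of peptide. Treatment 30 min at 37 °C, 5% CO2 in growth medium, then staining with polyclonal sst2-specific R2-88 antibody; n ≥ 2.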

For assay [6], the target named is Somatostatin receptor type 5 (Homo sapiens, UniProt P35346). Briefly: Displacement of [125I]-[Leu8, DTrp22, Tyr25]SRIF28 from human sst5 receptor expressed in CHOK1 cells by autoradiography. In kind it is cell-based, CHO-K1.
Chain of Somatostatin receptor type 5 (P35346 whole entry): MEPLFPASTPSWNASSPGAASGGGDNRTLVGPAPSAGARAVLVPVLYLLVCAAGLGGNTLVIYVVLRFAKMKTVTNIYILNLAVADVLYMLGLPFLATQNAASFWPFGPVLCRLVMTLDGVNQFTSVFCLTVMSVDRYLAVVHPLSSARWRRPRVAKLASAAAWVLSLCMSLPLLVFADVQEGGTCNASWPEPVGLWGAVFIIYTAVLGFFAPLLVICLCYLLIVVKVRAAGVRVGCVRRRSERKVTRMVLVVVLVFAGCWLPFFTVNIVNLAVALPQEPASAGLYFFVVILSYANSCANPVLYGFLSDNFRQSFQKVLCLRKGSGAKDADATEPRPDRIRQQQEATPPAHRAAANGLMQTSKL

T1 sequence (P30874 whole entry): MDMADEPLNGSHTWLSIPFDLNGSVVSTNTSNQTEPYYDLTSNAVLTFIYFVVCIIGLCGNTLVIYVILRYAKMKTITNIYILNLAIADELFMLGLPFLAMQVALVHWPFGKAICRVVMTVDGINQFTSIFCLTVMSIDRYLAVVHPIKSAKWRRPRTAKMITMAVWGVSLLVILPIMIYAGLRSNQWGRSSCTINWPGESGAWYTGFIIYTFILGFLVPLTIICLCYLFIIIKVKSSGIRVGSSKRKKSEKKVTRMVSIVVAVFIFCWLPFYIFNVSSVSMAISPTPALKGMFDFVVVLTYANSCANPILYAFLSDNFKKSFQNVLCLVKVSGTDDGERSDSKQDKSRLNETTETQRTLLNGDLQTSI
Chain of Somatostatin receptor type 3 (P32745 whole entry): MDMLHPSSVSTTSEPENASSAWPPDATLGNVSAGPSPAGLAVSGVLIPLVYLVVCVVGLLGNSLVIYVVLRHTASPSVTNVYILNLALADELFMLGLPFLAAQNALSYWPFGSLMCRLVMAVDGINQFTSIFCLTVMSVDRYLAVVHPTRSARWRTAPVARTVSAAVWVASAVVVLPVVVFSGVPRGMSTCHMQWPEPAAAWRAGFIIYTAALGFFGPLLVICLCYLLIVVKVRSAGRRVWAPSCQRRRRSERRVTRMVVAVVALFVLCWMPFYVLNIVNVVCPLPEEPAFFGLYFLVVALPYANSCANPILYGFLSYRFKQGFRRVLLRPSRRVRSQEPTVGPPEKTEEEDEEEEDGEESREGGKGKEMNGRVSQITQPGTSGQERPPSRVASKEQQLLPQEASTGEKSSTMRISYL
Chain of Somatostatin receptor type 4 (P31391 whole entry): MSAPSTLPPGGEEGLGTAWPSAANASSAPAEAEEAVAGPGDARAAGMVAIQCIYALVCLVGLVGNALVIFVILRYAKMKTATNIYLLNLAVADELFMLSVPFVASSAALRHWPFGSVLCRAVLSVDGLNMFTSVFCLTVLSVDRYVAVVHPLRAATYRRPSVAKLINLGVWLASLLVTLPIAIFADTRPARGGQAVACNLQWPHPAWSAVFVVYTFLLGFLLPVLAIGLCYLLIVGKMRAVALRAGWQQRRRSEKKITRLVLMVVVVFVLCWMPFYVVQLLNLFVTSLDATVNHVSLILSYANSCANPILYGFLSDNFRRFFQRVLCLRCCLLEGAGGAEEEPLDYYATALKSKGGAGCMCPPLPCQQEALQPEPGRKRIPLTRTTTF
Chain of Somatostatin receptor type 1 (P30872 whole entry): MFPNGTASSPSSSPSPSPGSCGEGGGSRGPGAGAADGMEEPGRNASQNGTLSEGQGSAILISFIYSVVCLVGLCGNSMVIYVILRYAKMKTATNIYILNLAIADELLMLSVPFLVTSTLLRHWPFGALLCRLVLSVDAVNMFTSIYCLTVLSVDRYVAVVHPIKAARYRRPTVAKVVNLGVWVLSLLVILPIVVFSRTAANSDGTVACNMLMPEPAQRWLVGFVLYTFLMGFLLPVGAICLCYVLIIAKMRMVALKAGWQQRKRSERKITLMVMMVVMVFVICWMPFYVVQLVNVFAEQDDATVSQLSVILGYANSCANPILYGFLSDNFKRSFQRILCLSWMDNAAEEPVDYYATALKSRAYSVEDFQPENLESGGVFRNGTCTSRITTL

On to `C[C@@H](O)[C@H](NC(=O)[C@@H]1CSSC[C@H](NC(=O)[C@H](N)Cc2ccccc2)C(=O)N[C@@H](Cc2ccccc2)C(=O)N[C@H](Cc2c[nH]c3ccccc23)C(=O)N[C@@H](CCCCN)C(=O)N[C@@H]([C@@H](C)O)C(=O)N1)C(N)=O`, for which the IC50 in assay [1] is 1.9 nM; in assay [2], greater than 1000 nM; in assay [3], 39 nM; in assay [4], greater than 1000 nM. Further, the outcome in assay [5] was Active.

Regarding `C[C@@H](O)[C@@H]1NC(=O)[C@H](CCCCN)NC(=O)[C@@H](Cc2c[nH]c3ccccc23)NC(=O)[C@H](Cc2ccc(O)cc2)NC(=O)[C@H](NC(=O)[C@@H](N)Cc2ccc(Cl)cc2)CCSSCC[C@@H](C(=O)N[C@@H](Cc2ccc3ccccc3c2)C(N)=O)NC1=O`, the IC50 was 199 nM in assay [6]; 267 nM in assay [1]; 763 nM in assay [2]; 359 nM in assay [3]; 174 nM in assay [4].

Consider `C[C@@H](O)[C@H](NC(=O)[C@@H]1CCSSCC[C@H](NC(=O)[C@H](N)Cc2ccccc2)C(=O)N[C@@H](Cc2ccccc2)C(=O)N[C@H](Cc2c[nH]c3ccccc23)C(=O)N[C@@H](CCCCN)C(=O)N[C@@H]([C@@H](C)O)C(=O)N1)C(N)=O`, for which the IC50 was 109 nM in assay [6]; 4.9 nM in assay [1]; greater than 1000 nM in assay [2]; 452 nM in assay [3]; 115 nM in assay [4].

With `C[C@@H](O)[C@H](NC(=O)[C@@H]1NC(=O)[C@H]([C@@H](C)O)NC(=O)[C@H](CCCCN)NC(=O)[C@@H](Cc2c[nH]c3ccccc23)NC(=O)[C@H](Cc2ccccc2)NC(=O)[C@H](NC(=O)[C@H](N)Cc2ccccc2)SS1)C(N)=O`, the IC50 was greater than 1000 nM in assay [6]; 337 nM in assay [1]; greater than 1000 nM in assay [2]; greater than 1000 nM in assay [3]; 214 nM in assay [4].

Take `C[C@@H](O)[C@H](NC(=O)[C@H]1CCSSCC[C@@H](NC(=O)[C@H](N)Cc2ccccc2)C(=O)N[C@@H](Cc2ccccc2)C(=O)N[C@H](Cc2c[nH]c3ccccc23)C(=O)N[C@@H](CCCCN)C(=O)N[C@@H]([C@@H](C)O)C(=O)N1)C(N)=O`: the result in assay [5] was Active.

Broadly, the IC50 is the concentration that gives 50% inhibition. A low value points to inhibition by little substance.
